Experimental findings from ChEMBL document CHEMBL2150963, “Anthraquinones from a marine-derived Streptomyces spinoverrucosus” (J Nat Prod, 2012) are described below.

As usually defined, the IC50 is the concentration that inhibits the measured activity by half.

The source made the active and inactive calls. No cut-off for these calls is given here.

Assay [1] in a line: Cytotoxicity against human NCI-H2887 cells after 96 hrs by Cell Titer Glo assay. The assay is classed as functional, cell-based. To be noted: NCI-H2887, 96 h. The procedure, abridged: (§1)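 Cells were grown in RPMI/L-glutamine with penicillin 1000 U/ml, streptomycin 1 mg/mL and 5% FBS, humidified, at 37 °C and 5% CO2. They were seeded in 384-well plates at 750 (Calu-3) or 500 (H2887) cells/well and left overnight. Compounds in DMSO were added at 50 μM to 1 nM final, with 0.5% DMSO final. After 96 h, CellTiter-Glo was added, plates sat 10 min at room temperature, and luminescence was normalized to DMSO-only wells.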
A general note: In ATP-based viability assays light output follows the ATP content of the culture.

A further assay relates to Calu-3. The assay can be described thus: Cytotoxicity against human Calu3 cells after 96 hrs by Cell Titer Glo assay. The format is functional, cell-based. To be noted: Calu-3, 96 h. The procedure, abridged:
as §1

Assay [2] has as its system C127. The assay can be described thus: Epigenetic modulation in mouse C127 cells expressing CMV promoter assessed as induction of GFP expression at 10 uM after 24 hrs by LDR assay.
The test system of assay [3] is C127. In words: Epigenetic modulation in mouse C127 cells expressing CMV promoter assessed as induction of GFP expression at 1 uM after 24 hrs by LDR assay.

For `Cc1c(O)c(CCC(C)C)c2c3c1OC(C)(C)N=C3c1cccc(O)c1C2=O`, the IC50 (in assay [1]; with Calu-3) was over 50 µM throughout.
Take `Cc1c(O)c(C(=O)CC(C)C)c2c(c1O)C(=O)c1cccc(O)c1C2=O` [GALVAQUINONE C]: the IC50 (in assay [1]; with Calu-3) was over 50 µM in each case.
Turning to `Cc1cc(O)c2c(c1O)C(=O)c1cccc(O)c1C2=O` [ISLANDICIN], the 50% inhibitory concentration (IC50) (in assay [1]; in the assay on Calu-3) was over 50 µM each time.
With `Cc1cc2c(c(O)c1C(=O)CCC(C)C)C(=O)c1c(O)cccc1C2=O` [GALVAQUINONE A], the IC50 (in assay [1]; with Calu-3) was over 50 µM in each case. Moreover, the outcome in the assay with C127 [2] was Active.
With `Cc1c(O)c(CCC(C)C)c2c(c1O)C(=O)c1cccc(O)c1C2=O` [LUPINACIDIN A], the IC50 turned out to be 3.1 µM in assay [1] and 8.8 µM in the assay with Calu-3.
For the compound `Cc1c(O)c2c(c(O)c1C(=O)CCC(C)C)C(=O)c1c(O)cccc1C2=O` [GALVAQUINONE B], the IC50 was determined as 5 µM in assay [1] and 12.2 µM in the assay with Calu-3. The outcome in the assay on C127 [3] and with C127 [2] was Active.
